Consider eight compounds from paper PMC2746395 (Journal of medicinal chemistry, 2009).

Data set [1] concerns the target T1, NET (Macaca mulatta, UniProt Q9MYW8). Kind of data set: PET imaging in awake rhesus monkeys. In kind it is in vivo, rhesus monkey. The following applies: for effect of isoflurane anesthesia / awake state on binding kinetics: awake vs anesthetized monkeys.
In data set [2] the target is T1, NET. As to the kind of experiment: MicroPET imaging in anesthetized rhesus monkeys. In kind it is in vivo, rhesus monkey. The following applies: for Peak ratio of uptake cerebellum to caudate / Peak ratio of uptake midbrain to caudate / Peak ratio of uptake thalamus to caudate: time not stated; for time of peak uptake in all regions of interest: followed by fast washout.

Data set [3] deals with NET. As to conditions: rats, 60 min post injection; cited from earlier work.
In data set [4] the test system is NET. As to conditions: cited from earlier work.
The nature of data set [5]: Lipophilicity measurement. In kind it is physicochemical. As to conditions: relative to 1. The procedure, abridged: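 Radiolabeled test compound (~5–10 µCi) was added to 2 mL 1-octanol plus 2 mL 0.02 M sodium phosphate buffer (pH 7.4), vortexed 10 min at room temperature, then centrifuged 5 min. A 0.5 mL sample of each layer was gamma-counted and decay corrected. log P7.4 = log(octanol counts/buffer counts) per replicate; three replicates averaged.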

The next data set has as its target human SERT (hSERT) (Homo sapiens, UniProt P31645). As to the kind of experiment: In vitro competition binding vs [3H]citalopram in transfected HEK-293 cells. The following applies: Ki ratio relative to 1.
The next data set deals with human NET (hNET) (Homo sapiens, UniProt P23975). As to the kind of experiment: In vitro competition binding vs [3H]nisoxetine in transfected HEK-293 cells.
Sequence of human NET (hNET) (P23975 whole entry): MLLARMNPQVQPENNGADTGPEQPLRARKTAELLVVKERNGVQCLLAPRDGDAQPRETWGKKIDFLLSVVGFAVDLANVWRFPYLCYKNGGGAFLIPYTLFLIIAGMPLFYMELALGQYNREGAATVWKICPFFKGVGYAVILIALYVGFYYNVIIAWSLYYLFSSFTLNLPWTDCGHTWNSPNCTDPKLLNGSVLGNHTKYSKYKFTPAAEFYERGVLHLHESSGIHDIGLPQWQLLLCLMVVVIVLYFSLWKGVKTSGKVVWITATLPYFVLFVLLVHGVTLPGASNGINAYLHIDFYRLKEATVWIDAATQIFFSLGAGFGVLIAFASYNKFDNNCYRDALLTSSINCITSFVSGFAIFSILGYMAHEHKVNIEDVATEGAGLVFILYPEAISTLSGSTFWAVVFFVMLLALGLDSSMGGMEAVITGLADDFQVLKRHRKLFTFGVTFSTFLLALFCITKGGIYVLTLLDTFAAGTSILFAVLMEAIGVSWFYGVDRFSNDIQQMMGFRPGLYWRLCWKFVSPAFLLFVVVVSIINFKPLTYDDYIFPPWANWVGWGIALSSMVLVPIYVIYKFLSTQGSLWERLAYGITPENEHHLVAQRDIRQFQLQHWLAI
The subject of data set [6] is NET. As to conditions: cynomolgus monkeys and human; cited from earlier work.
[7] abbreviates: after injection, baseline, anesthetized.
Where [8] appears, read: postinjection, baseline, anesthetized.

Entries after “also recorded” stand apart in the source; their conditions may differ.

T1 sequence (Q9MYW8 1-617): as the sequence (P23975 whole entry) above, with N15S, T19A, I246V, V410I, V427I, S452G, I606V counted along it
Sequence of human SERT (hSERT) (P31645 whole entry): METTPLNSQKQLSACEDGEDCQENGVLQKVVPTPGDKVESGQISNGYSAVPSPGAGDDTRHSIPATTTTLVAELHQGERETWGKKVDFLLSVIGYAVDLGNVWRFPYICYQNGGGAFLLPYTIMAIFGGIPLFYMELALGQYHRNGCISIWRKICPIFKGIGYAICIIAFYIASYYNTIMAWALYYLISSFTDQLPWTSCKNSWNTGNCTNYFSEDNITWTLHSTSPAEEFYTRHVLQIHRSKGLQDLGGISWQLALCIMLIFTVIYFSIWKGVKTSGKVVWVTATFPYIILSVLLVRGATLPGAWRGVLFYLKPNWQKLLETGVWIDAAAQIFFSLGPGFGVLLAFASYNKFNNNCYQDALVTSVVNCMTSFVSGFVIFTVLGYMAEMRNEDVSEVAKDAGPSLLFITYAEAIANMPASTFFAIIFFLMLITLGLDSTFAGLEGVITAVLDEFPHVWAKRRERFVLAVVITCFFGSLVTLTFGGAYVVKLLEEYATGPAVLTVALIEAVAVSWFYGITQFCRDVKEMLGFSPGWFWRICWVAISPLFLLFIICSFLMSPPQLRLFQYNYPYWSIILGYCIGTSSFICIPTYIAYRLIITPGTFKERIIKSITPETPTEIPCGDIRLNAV

As to `[11CH3]c1ccccc1O[C@@H](c1ccccc1)[C@@H]1CNCCO1` [[^11C]1], at NET [1], the “effect of isoflurane anesthesia / awake state on binding kinetics” value is given as “not significantly altered”. Also, the “time of peak uptake” value on NET [1] (both awake and anesthetized monkey studies) is 17.5 to 35 min. The “highest ratios of uptake in NET-rich regions to that in caudate” value on NET [2] (45 min, anesthetized) is 1.30–1.45. Further, at NET [2] (45 min, baseline, anesthetized), the “Ratio of uptake pons to caudate (peak)” value came to 1.40. Besides, the “time of peak uptake of radioactivity in thalamus and pons” value at NET [2] (setting [7]) is 15.5 to 27.5 min. Besides, at NET [2] (after injection, both anesthetized and awake states), the “time to specific binding peak equilibrium (quasi-equilibrium)” value was “less than 1 h”. Also, at NET [2] (baseline, anesthetized), the “half-time for clearance from peak uptake (T1/2), thalamus and pons” value is ~ 105 min. Further, at NET [2] (setting [8]), the “time of peak uptake in caudate” value fell in the range of 18 to 35 min; the “time of peak uptake in midbrain and cerebellum” value was 9.5 to 18.5 min.

On to `[18F]CCOc1ccccc1OC(c1ccccc1)C1CNCCO1` (centres unmarked) [[^18F]2], for which, on NET [2] (baseline, anesthetized), the “Peak ratio of uptake cerebellum to caudate” value is reported as 1.05, the “Peak ratio of uptake midbrain to caudate” value is reported as 1.13, the “Peak ratio of uptake thalamus to caudate” value was determined as 1.13 and the “time of peak uptake in all regions of interest” value is reported as 15 min.

For `[11CH3]Oc1ccccc1O[C@@H](c1ccccc1)[C@@H]1CNCCO1` [(S,S)-[^11C]MeNER], in the data set with NET [3], the hypothalamus-to-striatum uptake ratio is on record as 2.5. For the same compound, in the data set on NET [4] (90 min postinjection), the “ratios of uptake in NET-rich brain regions to striatum” value is 1.4–1.6. Also, the thalamus-to-striatum uptake ratios in the data set with NET [4] (cynomolgus monkeys and baboons) is reported as 1.4–1.6.

Regarding `Cc1ccccc1S[C@@H](c1ccccc1)[C@@H]1CNCCO1` [compound 4, (2S,3S)-2-[α-(2-Methylphenylthio)phenylmethyl]morpholine], the “increase of log P7.4 on substitution of oxygen by sulfur” value in data set [5] turned out to be 0.43. Besides, the “times more potent than 1 for the SERT” value at human SERT (hSERT) was found to be 6.5 times. In addition, the “times more potent than 1 for the NET” value at human NET (hNET) (Ki ratio relative to 1) came to 3.4 times.

Regarding `[18F]CCCOc1ccccc1OC(c1ccccc1)C1CNCCO1` (centres unmarked) [[^18F]3], at NET [2] (baseline, anesthetized), the “Peak ratio of uptake cerebellum to caudate” value is given as 0.95, the “Peak ratio of uptake midbrain to caudate” value is listed as 1.18, the “Peak ratio of uptake thalamus to caudate” value is reported as 1.18 and the “time of peak uptake in all regions of interest” value was found to be 15 min.

Take `[2H]C([2H])([18F])Oc1ccccc1O[C@@H](c1ccccc1)[C@H]1CNCCO1` [(S,S)-[^18F]FMeNER-D2]: the thalamus-to-striatum binding ratio with NET [6] is reported as ~ 1.5.

As for `COc1ccccc1O[C@@H](c1ccccc1)[C@@H]1CNCCO1` [(S,S)-MeNER, reference compound], on human NET (hNET) (ratio of Ki values), the “NET selectivity DAT/NET” value was over 2000.

As to `[11CH3]c1ccccc1S[C@@H](c1ccccc1)[C@@H]1CNCCO1` [[^11C]4], the “effect of isoflurane anesthesia / awake state on binding kinetics” value at NET [1] is “markedly decreased; also recorded: greatly decreased”. Moreover, the “displacement of radioactivity in the caudate in chase study with SERT ligand” value at NET [2] ((R,S)-citalopram HBr 1.5 mg/kg 40 min after injection) is “no displacement”. Also, at NET [2] (setting [7]), the “time of peak uptake of radioactivity in thalamus and midbrain” value lay in the range of 27.5 to 45 min. At NET [2] (baseline, anesthetized), the “washout T1/2, thalamus and midbrain” value was ~ 160 min.
